Data as given in ChEMBL document CHEMBL1139076, “Structural simplification of bioactive natural products with multicomponent synthesis: dihydropyridopyrazole analogues of podophyllotoxin” (2007).

Columns and labels:
HeLa = assay: Cytotoxicity against human HeLa cells assessed as viability at 5 uM after 48 hrs by MTT method relative to control; assay type: functional; details: read-out: Activity
How it was run: (§1)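 Cells treated 48 h with compound at final 5 µM. Viability was read as mitochondrial dehydrogenase activity by MTT and expressed as % of the 100% DMSO control. Values are mean ± s.d. from two experiments.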

Jurkat [1] = assay: Cytotoxicity against human Jurkat cells assessed as viability at 5 uM after 48 hrs by MTT method relative to control; assay type: functional; details: read-out: Activity; how it was run: as §1
[2] = Cytotoxicity against human MCF7AZ cells assessed as viability at 5 uM after 48 hrs by MTT method relative to control; assay type: functional; details: MCF7/AZ, read-out: Activity; how it was run: as §1
Jurkat [3] = assay: Induction of apoptosis in human Jurkat cells at 5 uM by flow cytometric annexin-V/propidium iodide assay; assay type: functional, cell-based; details: TDE = time-dependent effect
How it was run: (§2)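 Jurkat cells were treated for 12, 24, 36 or 48 h against a DMSO control. Apoptosis was scored by flow cytometry after annexin-V/propidium iodide staining.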

Jurkat [4] = assay: Induction of apoptosis in human Jurkat cells at 5 uM after 48 hrs by flow cytometric annexin-V/propidium iodide assay; assay type: functional; how it was run: as §2
Jurkat [5] = assay: Induction of apoptosis in human Jurkat cells at 50 uM by flow cytometric annexin-V/propidium iodide assay; assay type: functional, cell-based; details: TDE = time-dependent effect
How it was run: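 Human T-cell leukemia Jurkat cells were exposed to compound alongside a DMSO control and harvested after 12, 24, 36 and 48 hours. Apoptosis was read by flow cytometry after annexin-V and propidium iodide staining.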

[6] = Cytotoxicity against human MCF7AZ cells assessed as viability at 50 uM after 48 hrs by MTT method relative to control; assay type: functional; details: MCF7/AZ, read-out: Activity
How it was run: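 MCF7-AZ cells were exposed 48 h to compound at final 50 µM. Viability was read as mitochondrial dehydrogenase activity by MTT, relative to DMSO control.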

Jurkat [7] = assay: Induction of apoptosis in human Jurkat cells at 50 uM after 48 hrs by flow cytometric annexin-V/propidium iodide assay; assay type: functional; how it was run: as §2

For `Cc1n[nH]c2c1C(c1ccncc1)C1=C(COC1=O)N2` (stereo not given), the viability at 5 µM (HeLa) was 94%, the viability at 5 µM (Jurkat [1]) was 92% and the viability at 5 µM [2] was 100%.

Molecule `Cc1n[nH]c2c1C(c1ccccc1)C1=C(COC1=O)N2` (stereo not given) has a viability at 5 µM (HeLa) of 74%, a viability at 5 µM (Jurkat [1]) of 87% and a viability at 5 µM [2] of 84%.

In the case of `Cc1n[nH]c2c1C(c1ccc(C3C4=C(COC4=O)Nc4[nH]nc(C)c43)cc1)C1=C(COC1=O)N2` (stereo not given), the viability at 5 µM (HeLa) is reported as 56%, the viability at 5 µM (Jurkat [1]) is reported as 96% and the viability at 5 µM [2] is reported as 99%.

In the case of `Cc1n[nH]c2c1C(c1c(C)nc3sccn13)C1=C(COC1=O)N2` (stereo not given), the viability at 5 µM (HeLa) is reported as 84%, the viability at 5 µM (Jurkat [1]) is reported as 85% and the viability at 5 µM [2] is reported as 100%.

`Cc1n[nH]c2c1C(c1ccsc1)C1=C(COC1=O)N2` (stereo not given) gave a viability at 5 µM (HeLa) of 98%, a viability at 5 µM (Jurkat [1]) of 82% and a viability at 5 µM [2] of 100%.

`COc1ccc(C2C3=C(COC3=O)Nc3[nH]nc(C)c32)cc1OC` (stereo not given) showed a viability at 5 µM (HeLa) of 73%, a viability at 5 µM (Jurkat [1]) of 88% and a viability at 5 µM [2] of 95%.

`Cc1n[nH]c2c1C(c1ccccc1Br)C1=C(COC1=O)N2` (stereo not given) gave a viability at 5 µM (HeLa) of 57%, a viability at 5 µM (Jurkat [1]) of 90% and a viability at 5 µM [2] of 100%.

`COc1cc([C@H]2C3=C(COC3=O)Nc3cc4c(cc32)OCO4)cc(OC)c1OC` gave a viability at 5 µM (HeLa) of 54%, a viability at 5 µM (Jurkat [1]) of 54% and a viability at 5 µM [2] of 52%.

In the case of `COc1cc(C2C3=C(COC3=O)Nc3[nH]nc(C)c32)cc(Br)c1OC(C)=O` (stereo not given), the viability at 5 µM (HeLa) is reported as 47%, the viability at 5 µM (Jurkat [1]) is reported as 36% and the viability at 5 µM [2] is reported as 46%.

`Cc1n[nH]c2c1C(c1cccc(F)c1)C1=C(COC1=O)N2` (stereo not given) showed a viability at 5 µM (HeLa) of 99%, a viability at 5 µM (Jurkat [1]) of 84% and a viability at 5 µM [2] of 76%.

Work on `Cc1n[nH]c2c1C(c1ccccc1[N+](=O)[O-])C1=C(COC1=O)N2` (stereo not given) yielded a viability at 5 µM (HeLa) of 71%, a viability at 5 µM (Jurkat [1]) of 64% and a viability at 5 µM [2] of 99%.

Work on `Cc1nc2ccccc2nc1C1C2=C(COC2=O)Nc2[nH]nc(C)c21` (stereo not given) yielded a viability at 5 µM (HeLa) of 72%, a viability at 5 µM (Jurkat [1]) of 97% and a viability at 5 µM [2] of 100%.

Work on `Cc1n[nH]c2c1C(c1cccc(Br)c1)C1=C(COC1=O)N2` (stereo not given) yielded a viability at 5 µM (HeLa) of 51%, a viability at 5 µM (Jurkat [1]) of 68% and a viability at 5 µM [2] of 63%. For the same molecule, the Activity (Jurkat [3]) was “tde” and the Activity (Jurkat [4]) was 70%.

Molecule `COc1cc2c(cc1OC)[C@@H](c1cc(OC)c(OC)c(OC)c1)C1=C(COC1=O)N2` has a viability at 5 µM (HeLa) of 53%, a viability at 5 µM (Jurkat [1]) of 35% and a viability at 5 µM [2] of 58%.

Molecule `Cc1n[nH]c2c1C(c1ccc(Br)cc1)C1=C(COC1=O)N2` (stereo not given) has a viability at 5 µM (HeLa) of 62%, a viability at 5 µM (Jurkat [1]) of 90% and a viability at 5 µM [2] of 92%.

In the case of `CSc1ccc(C2C3=C(COC3=O)Nc3[nH]nc(C)c32)cc1` (stereo not given), the viability at 5 µM (HeLa) is reported as 45%, the viability at 5 µM (Jurkat [1]) is reported as 87% and the viability at 5 µM [2] is reported as 95%.

Molecule `Cc1n[nH]c2c1C(c1ccc(OC(F)(F)F)cc1)C1=C(COC1=O)N2` (stereo not given) has a viability at 5 µM (HeLa) of 97%, a viability at 5 µM (Jurkat [1]) of 97% and a viability at 5 µM [2] of 84%.

`Cc1n[nH]c2c1C(c1cccs1)C1=C(COC1=O)N2` (stereo not given) gave a viability at 5 µM (HeLa) of 82%, a viability at 5 µM (Jurkat [1]) of 74% and a viability at 5 µM [2] of 98%.

For `C=C(C)[C@@H]1CC=C(C2C3=C(COC3=O)Nc3[nH]nc(C)c32)CC1` (stereo not given in full), the viability at 5 µM (HeLa) was 95%, the viability at 5 µM (Jurkat [1]) was 89% and the viability at 5 µM [2] was 91%.

`Cc1n[nH]c2c1C(c1cnn(-c3ccccc3)c1Cl)C1=C(COC1=O)N2` (stereo not given) showed a viability at 5 µM (HeLa) of 58%, a viability at 5 µM (Jurkat [1]) of 94% and a viability at 5 µM [2] of 100%.

`Cc1n[nH]c2c1C(c1ccc(N(C)C)c(Br)c1)C1=C(COC1=O)N2` (stereo not given) gave a viability at 5 µM (HeLa) of 55%, a viability at 5 µM (Jurkat [1]) of 34% and a viability at 5 µM [2] of 59%.

With `Cc1n[nH]c2c1C(c1cc(Br)c(O)c(Br)c1)C1=C(COC1=O)N2` (stereo not given) the viability at 5 µM (HeLa) was 58%, the viability at 5 µM (Jurkat [1]) was 58% and the viability at 5 µM [2] was 60%.

With `COc1cc([C@@H]2c3cc4c(cc3[C@@H](O[C@@H]3O[C@@H]5CO[C@@H](C)O[C@H]5[C@H](O)[C@H]3O)[C@H]3COC(=O)[C@H]23)OCO4)cc(OC)c1O` [ETOPOSIDE] the viability at 5 µM (HeLa) was 91%, the viability at 5 µM (Jurkat [1]) was 75% and the Activity (Jurkat [5]) was “tde”. It also gave a viability at 50 µM [6] of 57%, an Activity (Jurkat [7]) of 70% and a viability at 5 µM [2] of 76%.

For `Cc1n[nH]c2c1C(c1ccc(Cl)c(Cl)c1)C1=C(COC1=O)N2` (stereo not given), the viability at 5 µM (HeLa) was 88%, the viability at 5 µM (Jurkat [1]) was 71% and the viability at 5 µM [2] was 56%.

`Cc1n[nH]c2c1C(c1cccc(Cl)c1)C1=C(COC1=O)N2` (stereo not given) showed a viability at 5 µM (HeLa) of 43%, a viability at 5 µM (Jurkat [1]) of 76% and a viability at 5 µM [2] of 54%.

Work on `COc1cc(C2C3=C(COC3=O)Nc3[nH]nc(C)c32)cc([N+](=O)[O-])c1O` (stereo not given) yielded a viability at 5 µM (HeLa) of 78%, a viability at 5 µM (Jurkat [1]) of 90% and a viability at 5 µM [2] of 89%.

Work on `COc1ccc(C2C3=C(COC3=O)Nc3[nH]nc(C)c32)cc1` (stereo not given) yielded a viability at 5 µM (HeLa) of 73%, a viability at 5 µM (Jurkat [1]) of 94% and a viability at 5 µM [2] of 82%.

In the case of `COc1cc(C2C3=C(COC3=O)Nc3[nH]nc(C)c32)cc(OC)c1OC` (stereo not given), the viability at 5 µM (HeLa) is reported as 50%, the viability at 5 µM (Jurkat [1]) is reported as 47% and the viability at 5 µM [2] is reported as 58%. For the same molecule, the Activity (Jurkat [3]) was “tde” and the Activity (Jurkat [4]) was 70%.

`CCOc1c(Br)cc(C2C3=C(COC3=O)Nc3[nH]nc(C)c32)cc1OC` (stereo not given) showed a viability at 5 µM (HeLa) of 52%, a viability at 5 µM (Jurkat [1]) of 28% and a viability at 5 µM [2] of 49%.

In the case of `COc1cc([C@@H]2c3cc4c(cc3[C@H](O)[C@H]3COC(=O)[C@H]23)OCO4)cc(OC)c1OC` [PODOFILOX], the viability at 5 µM (HeLa) is reported as 19%, the viability at 5 µM (Jurkat [1]) is reported as 18% and the viability at 5 µM [2] is reported as 55%. For the same molecule, the Activity (Jurkat [3]) was “tde” and the Activity (Jurkat [4]) was 70%.

For `Cc1n[nH]c2c1C(c1cccnc1)C1=C(COC1=O)N2` (stereo not given), the viability at 5 µM (HeLa) was 69%, the viability at 5 µM (Jurkat [1]) was 88% and the viability at 5 µM [2] was 96%.

`Cc1n[nH]c2c1C(C)C1=C(COC1=O)N2` (stereo not given) gave a viability at 5 µM (HeLa) of 70%, a viability at 5 µM (Jurkat [1]) of 78% and a viability at 5 µM [2] of 97%.
